Active and inactive are the calls of the source.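 How the source made its calls: active means marked loss of luminescence, read as toxicity to breast epithelial cells carrying a control GFP hairpin; inactive means the rest.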
How the values were obtained:
[1] = test system: HMLE_shGFP viability, CellTiter-Glo luminescence, 72 h; experiment: HMLE_shGFP viability loss – cell-based, CellTiter-Glo luminescence, dry powder samples, counter-screen for breast cancer stem cell project, dose response (AID 588702)
Procedure, shortened: (§1)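 Test system – HMLE mammary epithelial cells expressing shGFP, toxicity counterscreen line · Amount – 1000 HMLE_shGFP cells per well · Doses – compound delivered to wells by pin transfer · Incubation – 24 h attachment, 72 h compound exposure · Signal – CellTiter-Glo luminescence · Control set – DMSO-only wells · Medium – serum-free screening medium for cell seeding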

[2] = as above; details: HMLE_shGFP viability, CellTiter-Glo luminescence, 72 h
Procedure, shortened: as §1

| Compound | AC50 [1] [µM] | outcome [2] |
| --- | --- | --- |
| CC(C)(C)c1ccc2c(c1)OC(C(=O)N/N=C/c1ccc[nH]1)CO2 (configuration not stated) | 21.1 | – |
| O=C(COc1cc(Cl)ccc1Cl)N/N=C/c1ccc[nH]1 | 11.4 | – |
| O=C(COc1ccc(Cl)cc1Cl)N/N=C/c1ccc[nH]1 | 51.4 | – |
| Cc1cc(Cl)ccc1OCC(=O)N/N=C/c1ccc[nH]1 | 29.9 | – |
| O=C(N/N=C/c1ccc[nH]1)c1cc2ccccc2o1 | 378 | – |
| O=C(COc1ccc(Cl)cc1Cl)N/N=C/c1cnc[nH]1 | – | inactive |
| O=C(COc1c(Cl)cc(Cl)cc1Cl)N/N=C/c1ccc[nH]1 | – | inactive |

Reference: PubChem BioAssay AID588702 (Broad Institute, 2011)
